Tested on: MS2 coat protein
Experiment: apparent Kd, MS2 coat protein; higher = weaker binding; RNA-MaP array; FMN 200 µM where present
How it was run: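 The titrant was SNAP-549-labelled MS2 coat protein, run from 0.7 or 1.5 nM in doubling steps to 3 µM. It was applied to designs transcribed by stalled E. coli RNA polymerase on Illumina sequencing-chip clusters, without ligand first and then with constant ligand, in 100 mM Tris-HCl pH 7.5, 80 mM KCl, 4 mM MgCl2, BSA, DTT, yeast tRNA and Tween-20. The apparent Kd is the median of filtered per-cluster binding-curve fits, with green signal normalised to red-channel RNA signal and control-cluster median Fmax.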

[1] = designed as: OFF switch for flavin mononucleotide, no ligand
[2] = ligand present: flavin mononucleotide, designed as: OFF switch for flavin mononucleotide
[3] = designed as: ON switch for flavin mononucleotide, no ligand
[4] = ligand present: flavin mononucleotide, designed as: ON switch for flavin mononucleotide

Row | Sequence | apparent Kd [1] [nM] | apparent Kd [2] [nM] | apparent Kd [3] [nM] | apparent Kd [4] [nM]
1 | GCACGGUAUGUAGGAUAUGCAUAGCAUUGCUAUGCAGAAGGACAUGAGGAUCACCCAUGUAUGUAUUCCAUACUAAUCCCGUGA | 5.72 | 5.98 |  | 
2 | GCACUGGAUGUAGGAUAUCAGGACGAUAAGUCCUGAGAAGGACAUGAGGAUCACCCAUGUGAUAAUUCCAGUGCAAAUAAUAUA | 14.3 | 31 |  | 
3 | GCACUUAGAGAUUUACCGUUACUAACAUGAGGAUCACCCAUGUAGGAUAUGCUAAUAGUAUUGAAGCAGAAGGACACUAAGUGC | 5 | 5.18 |  | 
4 | GCAGCACUCUUUAACAUGAGGAUCACCCAUGUCAAAAGACAUGAGGAUAUGCAUCUGAAGAAGAUGCAGAAGGCAUUGUGCUGC |  |  | 32.3 | 6.94
5 | GCAGCAUAGUUUACUAGCUGUUACAUGAGGAUCACCCAUGUUCAGGAUAUGGUCUGGAUUACAGGCCAGAAGGGAACAAGCUGC | 14.8 | 12 |  | 
6 | GCAGGCUUCGAGAAGGACAUGAGGAUCACCCAUGUGCGUGUGAAGCAGCCGUGAGGCUGCAUCAUGUAGGAUAUCGGAGUCUGG | 72.2 | 525 |  | 
7 | GCAGGGUAUGAGAAGGCAUAAUUUAUCUAACCACAUGAUUACAUGAGGAUCACCCAUGUUUCCAAUGAGGAUAUCAUACCGUGC | 8.05 | 7.54 |  | 
8 | GCAGGUUAAGUCAGGAUAUACCUAUGGAUACAUAGGUAGAAGGGACAUGAGGAUCACCCAUGUGACUCACCUGC | 27.9 | 57.6 |  | 
9 | GCAGGUUUACGAGGAUAUGGGUGGUACGGACAUGAGGAUCACCCAUGUCUCCCAGAAGGCGUAGCCCAACAAAGAGAACAGGAG |  |  | 160 | 22.5
10 | GCAUACAUUCGAGGAUAUCGGUGAACAAAUUAACGAGAAGGCGAUAUAAUUUUUAAUCUUAUAAACAUGAGGAUCACCCAUGUA |  |  | 21.8 | 19.5
11 | GCAUACUAAGGAUAUACAUGAGGAUCACCCAUGUUGCCAAAUGGCAGCAUCACCUGGAGUAGAAGGUAGAUGUA | 35 | 33.3 |  | 
12 | GCAUAUCAGGGAGGAUAUGACAUGAGGAUCACCCAUGUAAUUAUGGCUCUGUCAGAAGGCCCAUCGUCACUAUAGCGACGAGAA | 587 | 16.9 |  | 
13 | GCAUCACAUGAGGAUCACCCAUGUCUUCGGAGUCGAGGAUAUGGUCACUGUAAACAGUGGCCAGAAGGCGAGAUGC |  |  | 48.1 | 31.6
14 | GCAUGACAAAGUCAUGCAUAACGAACAUGAGGAUCACCCAUGUAGGAUAUGCUACUCAAAGAGUAGCAGAAGGACAUGUGCCUU | 34.2 | 263 |  | 
15 | GCAUGCAAGUAGAAGGACGGAUAUUUUGAUACCGUAGGAUAUGCAGAAUCAUAUCCACAUGAUAACAUGAGGAUCACCCAUGUA | 15 | 13.7 |  | 
16 | GCAUGCGUUCGAGGAUAUCGGUGAGAAACGGAACGAGAAGGCGAUCGAAUGUCACAUAUUAUGUACAUGAGGAUCACCCAUGUA |  |  | 126 | 37.8
17 | GCCACACAUGAGGAUCACCCAUGUGAGGAUAUCAUGCUUCGUAGUAAACUACGAAGUGUGAGAAGGCACAUGGC | 33.4 | 155 |  | 
18 | GCCAGGAUGUGAGGAUAUGCUGAGGAUAACUCAGCAGAAGGCACAUGAGGAUCACCCAUGUAAACUUAUCAUAAAUACCCUGGC | 14.3 | 21.2 |  | 
19 | GCCAUCACAUGAGGAUAUGCUCGGGUUUCCCGAGCAGAAGGCAUGUCAUAAGACAUGAGGAUCACCCAUGUAGUUAAGAUGGCA |  |  | 399 | 14.5
20 | GCCAUCACGUGAGGAUAUGCUCCCGUUUCGGGAGCAGAAGGCAUGUCAUCAGACAUGAGGAUCACCCAUGUAGUUAAGAUGGCA |  |  | 43.6 | 13.1
21 | GCCAUCGCAUGAGGAUAUCCUCAGCUUUGCUGAGGAGAAGGCAUGUCAAUAGACAUGAGGAUCACCCAUGUAGUUAAGAUGGCA |  |  | 692 | 81.3
22 | GCCAUCGCAUGAGGAUAUGCUCCCGUUUCGGGAGCAGAAGGCAUGUCAUAAGACAUGAGGAUCACCCAUGUAGAUAAGGUGGCA |  |  | 337 | 12.7
23 | GCCAUCUCAUGAGGAUAUGCUCCCGUGUCGGGAGCAGAAGGCAUGUCAUAAGACAUGAGGAUCACCCAUGUAGUUAAGAUGGCA |  |  | 263 | 11.1
24 | GCCCGGGCAGGAUAUGCAGGCCCGGGAAACCGGGCCAUGGGACAUGAGGAUCACCCAUGUAGAAGGGCCCGGGC | 17.1 | 17.3 |  | 
25 | GCCCUCCCUGAGGAUAUUAUCUGGUUCGAUUGAUAAGAAGGCAGUACAUGAGGAUCACCCAUGUGGUUCGUUUG | 108 | 285 |  | 
26 | GCCCUUUCUGAGGAUAUUAUCUGGUUCGAUUGAUAAGAAGGCAGUACAUGAGGAUCACCCAUGUGGUUCGUUUG | 99.6 | 242 |  | 
27 | GCCGAACAUGAGGAUCACCCAUGUCCGGGUAGUCAAGGAUAUGGGUAGGCAAUGCCGUGGCCAGAAGGUGGCUAUC |  |  | 97.6 | 30.9
28 | GCCGAAGGAGGAUAUACACCCGGUGGCAAAACGCCGGCUCGACAUGAGGAUCACCCAUGUAGAAGGCCUGUGGU | 16.4 | 18 |  | 

From the EternaBench riboswitch data
